ChEMBL document CHEMBL1153034, “Antileishmaniasis activity of flavonoids from Consolida oliveriana” (J Nat Prod, 2009)
Calls of active or inactive are those of the source. The rule behind the calls is not given here.

What was measured:
J774.2 = assay: Cytotoxicity against BALB/c mouse J774.2 cells after 72 hrs by trypan blue assay; format: cell-based
Outline: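 J774.2 macrophages in MEM with 10% inactivated FBS, pH 7.2, seeded at 10⁵ cells/mL, 2 days at 37 °C in 5% CO₂. Fresh medium with compound at 100, 50, 25, 10 and 1 µM, 72 h. Dead cells counted by trypan blue (0.1% in phosphate buffer); viability relative to control. IC50 by linear regression of K_c values.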

Leishmania peruviana [1] = assay: Antileishmanial activity against Leishmania peruviana infected in BALB/c mouse J774.2 cells assessed as decrease in parasite infection rate measured on day 10 relative to control; format: functional; design: scale not given: the % may be the effect or the level left
Leishmania peruviana [2] = assay: Antileishmanial activity against Leishmania peruviana in BALB/c mouse J774.2 cells assessed as reduction of morphological conversion to parasite amastigote number per cell measured on day 10 by Giemsa staining relative to control; format: functional; design: scale not given: the % may be the effect or the level left
Leishmania peruviana [3] = assay: Inhibition of acetate catabolite excretion in Leishmania peruviana promastigotes at IC25 after 96 hrs by NMR spectroscopy; format: functional
Outline: (§1)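 Promastigotes of L. (V.) peruviana or L. (V.) braziliensis in MTL medium (initial 5 × 10⁵ cells/mL) received drug at IC25; controls were untreated. After 96 h at 28 °C, cells were spun down at 1500 rpm for 10 min. Excreted end metabolites in the cell-free medium were identified by ¹H NMR and compared with fresh medium and untreated cultures.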

Leishmania peruviana [4] = assay: Inhibition of succinate catabolite excretion in Leishmania peruviana promastigotes at IC25 after 96 hrs by NMR spectroscopy; format: functional; outline: as §1
Leishmania peruviana [5] = assay: Antileishmanial activity against Leishmania peruviana assessed as induction of death of parasite with distortion of parasite body at IC25 after 96 hrs by transmission electron microscopy; format: functional, organism-based
Outline: (§2)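 L. (V.) peruviana MHOM/PE/1984/LC26 or L. (V.) braziliensis MHOM/BR/1975/M2904 promastigotes at 5 × 10⁶ cells/mL in MTL medium plus 10% inactivated FBS, in air at 28 °C, with drug at IC25 for 96 h. Pellets were PBS-washed, fixed 2 h at 4 °C in 2% (v/v) p-formaldehyde-glutaraldehyde in 0.05 M cacodylate (pH 7.4), and examined by TEM against untreated parasites.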

[6] = Ratio of compound IC50 to pentostam IC50 for BALB/c mouse J774.2 cells; format: ADME, cell-based; details: read-out: Ratio IC50
[7] = Ratio of compound IC50 to glucatim IC50 for BALB/c mouse J774.2 cells; format: ADME, cell-based; details: read-out: Ratio IC50
Leishmania braziliensis [8] = assay: Antileishmanial activity against intracellular Leishmania braziliensis amastigotes after 72 hrs by Giemsa staining; format: functional, organism-based
Leishmania peruviana [9] = assay: Increase in L-alanine catabolite excretion in Leishmania peruviana promastigotes at IC25 after 96 hrs by NMR spectroscopy; format: functional, organism-based; outline: as §1
Leishmania peruviana [10] = assay: Effect on pyruvate catabolite excretion in Leishmania peruviana promastigotes at IC25 after 96 hrs by NMR spectroscopy; format: functional, organism-based; outline: as §1
Leishmania peruviana [11] = assay: Effect on glycerol catabolite excretion in Leishmania peruviana promastigotes at IC25 after 96 hrs by NMR spectroscopy; format: functional, organism-based; outline: as §1
Leishmania peruviana [12] = assay: Antileishmanial activity against Leishmania peruviana assessed as disruption of parasite cytoplasm at IC25 after 96 hrs by transmission electron microscopy; format: functional, organism-based; outline: as §2
Leishmania peruviana [13] = assay: Antileishmanial activity against Leishmania peruviana assessed as abundance of morphologically altered glycosomes at IC25 after 96 hrs by transmission electron microscopy; format: functional, organism-based
Leishmania peruviana [14] = assay: Antileishmanial activity against extracellular Leishmania peruviana promastigotes after 72 hrs; format: functional, organism-based
Outline: (§3)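 Promastigotes grown in MTL medium plus 10% inactivated FBS, air atmosphere, 28 °C. Compounds at 100, 50, 25, 10 and 1 µM, DMSO 0.1%. Parasites counted in a Neubauer hemocytometer at 24, 48 and 72 h. Average of three separate determinations.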

Leishmania braziliensis [15] = assay: Antileishmanial activity against extracellular Leishmania braziliensis promastigotes after 72 hrs; format: functional, organism-based; outline: as §3
Leishmania peruviana [16] = assay: Antileishmanial activity against intracellular Leishmania peruviana amastigotes after 10 days by Giemsa staining
[17] = Mus musculus, BALB/c, J774.2, 72 h

`CC(=O)Oc1cc(OC(C)=O)c2c(=O)c(OC(C)=O)c(-c3ccc(OC(C)=O)c(OC(C)=O)c3)oc2c1` showed an IC50 (J774.2; [17]) of 109 µM, an Activity (Leishmania peruviana [1]) of 40% and an Activity (Leishmania peruviana [2]) of 72%. The “inhibition (INH)” value (Leishmania peruviana [3]) was 30%, the “inhibition (INH)” value (Leishmania peruviana [4]) was 30% and the Activity (Leishmania peruviana [5]) was “Active”. For the same compound, the selectivity ratio [6] was 10, the selectivity ratio [7] was 10 and the Activity (Leishmania braziliensis [8]) was “Active”. The Activity (Leishmania peruviana [9]) was “Active”, the Activity (Leishmania peruviana [10]) was “Active” and the Activity (Leishmania peruviana [11]) was “Active”. The Activity (Leishmania peruviana [12]) was “Active”, the Activity (Leishmania peruviana [13]) was “Active” and the IC50 (Leishmania peruviana [14]; Leishmania peruviana, 72 h) was 11.2 µM. The IC50 (Leishmania braziliensis [15]; Leishmania braziliensis, 72 h) was 46.8 µM and the Activity (Leishmania peruviana [16]) was “Active”.
In the case of `O=c1c(O)c(-c2ccc(O)cc2)oc2cc(O)cc(O)c12` [KAEMPFEROL], the IC50 (J774.2; [17]) is reported as 53.7 µM, the IC50 (Leishmania peruviana [14]; Leishmania peruviana, 72 h) is reported as 71.3 µM and the IC50 (Leishmania braziliensis [15]; Leishmania braziliensis, 72 h) is reported as 53.6 µM.
Work on `CC(=O)OC[C@H]1O[C@@H](Oc2c(-c3ccc(O)c(O)c3)oc3cc(O)cc(O)c3c2=O)[C@H](O)[C@@H](O)[C@H]1O` yielded an IC50 (J774.2; [17]) of 61.3 µM, an IC50 (Leishmania peruviana [14]; Leishmania peruviana, 72 h) of 87 µM and an IC50 (Leishmania braziliensis [15]; Leishmania braziliensis, 72 h) of 51.6 µM.
MEGLUMINE ANTIMONATE showed an IC50 (J774.2; j774.2) of 15.2 µM, an IC50 (Leishmania peruviana [14]) of 15.3 µM and an IC50 (Leishmania braziliensis [15]) of 25.6 µM.
For `O=c1c(O[C@@H]2O[C@H](CO)[C@H](O)[C@H](O)[C@H]2O)c(-c2ccc(O)cc2)oc2cc(O)cc(O)c12` [TRIFOLIN], the IC50 (J774.2; [17]) was 161 µM, the IC50 (Leishmania peruviana [14]; Leishmania peruviana, 72 h) was 53.3 µM and the IC50 (Leishmania braziliensis [15]; Leishmania braziliensis, 72 h) was 52.5 µM.
In the case of `O=c1c(O)c(-c2ccc(O)c(O)c2)oc2cc(O)cc(O)c12` [QUERCETIN], the IC50 (J774.2; [17]) is reported as 125 µM, the IC50 (Leishmania peruviana [14]; Leishmania peruviana, 72 h) is reported as 60 µM and the IC50 (Leishmania braziliensis [15]; Leishmania braziliensis, 72 h) is reported as 30.5 µM.
